Experimental data published in ChEMBL document CHEMBL3580637, “Selective Inhibition of Bacterial Topoisomerase I by alkynyl-bisbenzimidazoles” (Medchemcomm, 2014).
In brackets after ≈: the same amount, converted by molar mass. Activity calls are given as the source filed them. The calls are words filed in the database; no cut-off is given here.

What was measured:
[1] = biological target: DNA topoisomerase 2-alpha (Homo sapiens, UniProt P11388); assay: Inhibition of human DNA topoisomerase-2 using supercoiled pBAD-GFPuv plasmid DNA as substrate assessed as prevention of supercoiled DNA template from relaxation after 30 mins by agarose gel electrophoresis
Procedure, shortened: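 Compound at 5–50 µM final; 30 min at 37 °C, phenol stop. Read on 1% agarose/TAE gel with ethidium stain. IC50 = concentration at 50% (−) supercoiled DNA by band intensity; mean of ≥3 determinations.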

[2] = system: Staphylococcus aureus; assay: Antibacterial activity against Staphylococcus aureus ATCC 29213 after 24 hrs by microbroth dilution method; format: functional; conditions: ATCC 29213, 24 h
Procedure, shortened: (§1)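 Organisms were grown to log phase in Mueller-Hinton broth at 37 °C with shaking. They were pelleted, resuspended in 0.85% saline to OD625 0.1, and dispensed at a final 5×10^5 CFU/mL per CLSI microbroth dilution. Plates were run in triplicate and incubated 24 h at 37 °C, then OD625 was read. MIC was the lowest concentration giving complete growth inhibition versus untreated controls.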

[3] = Inhibition of Escherichia coli DNA topoisomerase-1 using supercoiled pBAD-GFPuv plasmid DNA as substrate assessed as prevention of supercoiled DNA template from relaxation after 15 mins by agarose gel electrophoresis
[4] = biological target: T1, DNA gyrase (Escherichia coli) (UniProt P0AES6+P0AES4); assay: Inhibition of Escherichia coli DNA gyrase using relaxed pBAD-GFPuv plasmid DNA as substrate at 1 to 50 uM after 30 mins by agarose gel electrophoresis; format: protein-complex assay
[5] = biological target: T2, DNA topoisomerase 1 (Homo sapiens, UniProt P11387); assay: Inhibition of human DNA topoisomerase-1 using supercoiled pBAD-GFPuv plasmid DNA as substrate assessed as prevention of supercoiled DNA template from relaxation after 30 mins by agarose gel electrophoresis
T2 sequence (P11387 whole entry): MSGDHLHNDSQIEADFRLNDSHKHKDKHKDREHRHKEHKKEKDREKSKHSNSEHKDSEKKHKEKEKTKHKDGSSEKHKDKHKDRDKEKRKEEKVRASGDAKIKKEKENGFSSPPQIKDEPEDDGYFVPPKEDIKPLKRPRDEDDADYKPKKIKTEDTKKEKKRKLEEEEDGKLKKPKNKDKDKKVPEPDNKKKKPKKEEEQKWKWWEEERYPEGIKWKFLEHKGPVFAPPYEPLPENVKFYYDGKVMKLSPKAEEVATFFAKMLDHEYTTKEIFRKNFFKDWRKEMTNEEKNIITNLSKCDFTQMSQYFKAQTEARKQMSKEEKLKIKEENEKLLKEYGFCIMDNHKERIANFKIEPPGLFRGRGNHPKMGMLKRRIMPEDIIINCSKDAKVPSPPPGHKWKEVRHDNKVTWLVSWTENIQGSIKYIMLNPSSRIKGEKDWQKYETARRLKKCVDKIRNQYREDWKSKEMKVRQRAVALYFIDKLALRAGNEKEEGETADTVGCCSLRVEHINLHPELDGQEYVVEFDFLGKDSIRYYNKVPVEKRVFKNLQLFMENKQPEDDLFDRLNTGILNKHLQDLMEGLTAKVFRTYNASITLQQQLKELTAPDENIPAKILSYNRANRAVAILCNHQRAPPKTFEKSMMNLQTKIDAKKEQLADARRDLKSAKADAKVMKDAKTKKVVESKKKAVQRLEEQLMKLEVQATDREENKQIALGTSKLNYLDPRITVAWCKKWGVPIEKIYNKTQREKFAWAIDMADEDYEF
Procedure, shortened: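 Compound at 5–50 µM final; 30 min at 37 °C, phenol stop. Read on 1% agarose/TAE gel with ethidium stain. IC50 = concentration at 50% (−) supercoiled DNA by densitometry; mean of ≥3 determinations.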

[6] = Binding affinity to dA60.dT60 DNA (unknown origin) assessed as change in melting temperature at 10 uM by UV-Vis spectrophotometric analysis
Procedure, shortened: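 Preformed dA60·dT60 duplex (equimolar strands heated 95 °C 15 min in 10 mM sodium cacodylate, 0.1 mM EDTA, 100 mM NaCl, pH 7.0, slowly cooled) at 1 µM duplex with 10 µM ligand (diluted from DMSO stock). Absorbance melting in 1 cm quartz cells, heating 0.2 °C/min, data every 1.0 °C; Tm shift versus ligand-free duplex.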

[7] = system: Staphylococcus aureus; assay: Antibacterial activity against Staphylococcus aureus ATCC 33591 after 24 hrs by microbroth dilution method; format: functional; conditions: ATCC 33591, 24 h; procedure, shortened: as §1
[8] = system: Enterococcus faecalis; assay: Antibacterial activity against Enterococcus faecalis ATCC 29212 after 24 hrs by microbroth dilution method; format: functional; conditions: ATCC 29212, 24 h; procedure, shortened: as §1
[9] = biological target: T3, DNA topoisomerase 1 (Homo sapiens) (UniProt P11387); assay: Inhibition of human DNA topoisomerase-1 using supercoiled pBAD-GFPuv plasmid DNA as substrate assessed as prevention of supercoiled DNA template from relaxation at 50 uM after 30 mins by agarose gel electrophoresis relative to control
T3 sequence (whole entry): T2 sequence (P11387 whole entry)
Procedure, shortened: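 Human topoisomerase I (2 units) was incubated with 250 ng supercoiled pBAD-GFPuv in 20 mM Tris-HCl pH 7.9, 50 mM KAc, 10 mM Mg(Ac)2, 1 mM DTT and 1 µg/ml BSA, with compound at 10 or 50 µM, for 30 min at 37 °C. After a phenol stop, DNA was resolved on 1% agarose without chloroquine beside a relaxed plasmid marker and stained with ethidium bromide.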

[10] = system: Escherichia coli; assay: Antibacterial activity against Escherichia coli K-12 after 24 hrs by microbroth dilution method; format: functional; conditions: K-12, 24 h; procedure, shortened: as §1
[11] = system: Pseudomonas aeruginosa; assay: Antibacterial activity against Pseudomonas aeruginosa ATCC 27853 after 24 hrs by microbroth dilution method; format: functional; conditions: ATCC 27853, 24 h; procedure, shortened: as §1
[12] = system: Calf thymus DNA; assay: Binding affinity to calf thymus DNA assessed as change in melting temperature relative to control; format: nucleic-acid assay; conditions: Bos taurus
[13] = system: Escherichia coli; assay: Antibacterial activity against Escherichia coli ATCC 25922 after 24 hrs by microbroth dilution method; format: functional; conditions: ATCC 25922, 24 h; procedure, shortened: as §1
[14] = system: DU-145; assay: Cytotoxicity against human DU145 cells after 48 hrs by sulforhodamine B assay; format: cell-based; conditions: DU-145, 48 h
Procedure, shortened: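 DU145 cells were seeded and allowed 24 h to resume growth at 37 °C, 5% CO2. They were treated in triplicate at final 20, 10, 5, 2.5, 1.25, 0.625 and 0.0625 µM for 48 h, alongside untreated and media-only wells. Cells were fixed with cold TCA (16% final) and stained with sulforhodamine B in 1% acetic acid. Bound dye was solubilized in 10 mM Tris base and read at 560 nm to give IC50.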

[15] = biological target: T1, DNA gyrase (Escherichia coli); assay: Inhibition of Escherichia coli DNA gyrase using relaxed pBAD-GFPuv plasmid DNA as substrate at 1 to 10 uM after 30 mins by agarose gel electrophoresis; format: protein-complex assay
[16] = Inhibition of Escherichia coli DNA topoisomerase-1 using supercoiled pBAD/Thio plasmid DNA as substrate assessed as prevention of supercoiled DNA from relaxation after 30 mins by agarose gel electrophoresis

Chain of DNA topoisomerase 2-alpha (P11388 whole entry): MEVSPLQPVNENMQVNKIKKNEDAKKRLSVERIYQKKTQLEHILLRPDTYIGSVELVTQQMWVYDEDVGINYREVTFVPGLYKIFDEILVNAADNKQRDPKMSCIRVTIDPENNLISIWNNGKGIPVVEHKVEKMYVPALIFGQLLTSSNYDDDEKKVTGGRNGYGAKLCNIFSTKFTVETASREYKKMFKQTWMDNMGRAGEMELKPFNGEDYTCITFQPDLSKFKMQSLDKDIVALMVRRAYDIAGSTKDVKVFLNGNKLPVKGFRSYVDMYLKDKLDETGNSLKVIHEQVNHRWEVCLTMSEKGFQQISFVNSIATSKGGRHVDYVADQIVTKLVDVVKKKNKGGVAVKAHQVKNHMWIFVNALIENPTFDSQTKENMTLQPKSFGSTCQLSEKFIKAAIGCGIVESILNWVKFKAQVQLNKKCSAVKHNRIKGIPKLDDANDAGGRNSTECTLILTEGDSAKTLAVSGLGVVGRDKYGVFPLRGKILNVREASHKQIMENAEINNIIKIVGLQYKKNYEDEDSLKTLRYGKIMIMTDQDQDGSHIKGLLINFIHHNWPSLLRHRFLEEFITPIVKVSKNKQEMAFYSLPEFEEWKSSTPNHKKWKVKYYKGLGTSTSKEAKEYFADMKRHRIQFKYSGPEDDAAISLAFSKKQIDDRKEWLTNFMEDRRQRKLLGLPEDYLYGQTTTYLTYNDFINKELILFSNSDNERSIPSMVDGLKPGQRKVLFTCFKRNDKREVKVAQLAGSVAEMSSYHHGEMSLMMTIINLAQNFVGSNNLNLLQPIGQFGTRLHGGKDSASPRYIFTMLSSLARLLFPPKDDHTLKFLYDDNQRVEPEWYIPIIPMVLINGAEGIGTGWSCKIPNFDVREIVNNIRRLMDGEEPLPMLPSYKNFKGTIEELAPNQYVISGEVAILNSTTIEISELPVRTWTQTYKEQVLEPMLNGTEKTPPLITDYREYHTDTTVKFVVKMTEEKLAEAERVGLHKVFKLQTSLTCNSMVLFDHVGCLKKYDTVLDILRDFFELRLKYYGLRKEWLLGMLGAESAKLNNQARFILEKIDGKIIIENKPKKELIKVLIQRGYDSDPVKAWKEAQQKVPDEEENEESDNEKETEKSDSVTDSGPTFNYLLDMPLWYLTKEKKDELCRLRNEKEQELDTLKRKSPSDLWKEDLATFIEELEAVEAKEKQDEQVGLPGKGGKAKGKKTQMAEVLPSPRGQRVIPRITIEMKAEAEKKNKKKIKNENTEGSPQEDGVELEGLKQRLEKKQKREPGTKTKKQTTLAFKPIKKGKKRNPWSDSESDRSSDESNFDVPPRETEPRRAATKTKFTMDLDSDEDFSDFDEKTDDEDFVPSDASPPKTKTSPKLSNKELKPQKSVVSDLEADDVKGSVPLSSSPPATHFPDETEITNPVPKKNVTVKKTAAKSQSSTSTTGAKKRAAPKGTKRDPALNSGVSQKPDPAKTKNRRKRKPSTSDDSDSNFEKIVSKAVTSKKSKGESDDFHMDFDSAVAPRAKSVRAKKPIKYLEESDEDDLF

Row | SMILES | IC50 [1] [µM] | MIC [2] [µg/mL] | IC50 [3] [µM] | inhibition [4] | IC50 [5] [µM] | ΔTm [6] [°C] | MIC [7] [µg/mL] | MIC [8] [µg/mL] | inhibition [9] [%] | MIC [10] [µg/mL] | MIC [11] [µg/mL] | ΔTm [12] [°C] | MIC [13] [µg/mL] | IC50 [14] [µM] | inhibition [15] | IC50 [16] [µM]
1 | CN1CCN(c2ccc3[nH]c(-c4ccc5[nH]c(-c6ccc(O)cc6)nc5c4)nc3c2)CC1 [HOECHST 33258] | 28.9 | ≥ 32 | 19.5 | inactive | 22.9 | 24.6 | 16 (≈ 37.7 µM) | 16 (≈ 37.7 µM) | – | – | – | – | – | – | – | –
2 | C#CCOCCCCOc1ccc(-c2nc3ccc(-c4nc5ccc(N6CCN(C)CC6)cc5[nH]4)cc3[nH]2)cc1 | – | 2 (≈ 3.74 µM) | 6.63 | inactive | – | 23.4 | 2 (≈ 3.74 µM) | – | 5 | 8 (≈ 15 µM) | 16 (≈ 29.9 µM) | 1 | 8 (≈ 15 µM) | – | – | –
3 | CCOc1ccc(-c2nc3cc(-c4nc5cc(N6CCN(C)CC6)ccc5[nH]4)ccc3[nH]2)cc1 | – | 2 (≈ 4.42 µM) | 29.8 | – | > 50 | 24.1 | 2 (≈ 4.42 µM) | 16 (≈ 35.4 µM) | – | – | – | – | 8 (≈ 17.7 µM) | 4.25 | – | –
4 | C#CCCCCOc1ccc(-c2nc3ccc(-c4nc5ccc(N6CCN(C)CC6)cc5[nH]4)cc3[nH]2)cc1 | – | 2 (≈ 3.96 µM) | 4.57 | inactive | – | 20.9 | 2 (≈ 3.96 µM) | 4 (≈ 7.93 µM) | 5 | 8 (≈ 15.9 µM) | 16 (≈ 31.7 µM) | 1 | 8 (≈ 15.9 µM) | 2.12 | – | –
5 | C#CCOc1ccc(-c2nc3ccc(-c4nc5ccc(N6CCN(C)CC6)cc5[nH]4)cc3[nH]2)cc1 | – | 2 (≈ 4.32 µM) | 5.5 | – | – | 22.9 | 2 (≈ 4.32 µM) | 16 (≈ 34.6 µM) | 70 | 8 (≈ 17.3 µM) | – | 1 | 8 (≈ 17.3 µM) | – | inactive | –
6 | COc1ccc(-c2nc3cc(-c4nc5cc(N6CCN(C)CC6)ccc5[nH]4)ccc3[nH]2)cc1OC | – | – | – | – | – | – | – | – | – | – | – | – | – | – | – | 3.8
7 | C#CCCCCCCCCCOc1ccc(-c2nc3ccc(-c4nc5ccc(N6CCN(C)CC6)cc5[nH]4)cc3[nH]2)cc1 | – | – | 2.47 | inactive | – | 8 | – | 16 (≈ 27.8 µM) | 5 | 8 (≈ 13.9 µM) | – | 1 | – | > 10 | – | –
